This passage reports MIC50 results from ChEMBL document CHEMBL1127450, “Synthesis and antiviral activity evaluation of some aminoadamantane derivatives” (1994).

Converted amounts (≈) assume the structure as drawn.

Assay type in all cases: functional
The test system of experiment [1] is CCRF-CEM. Kind of experiment: Tested for minimum inhibitory concentration required to reduce virus-induced cytopathicity by 50% on CEM cell line infected with HIV-2 virus. Conditions: Homo sapiens.
Experiment [2] relates to MDCK. Kind of experiment: Tested for minimum inhibitory concentration required to cause a microscopically detectable alteration of normal cell morphology by 50% on MDCK cell line. Conditions: Canis lupus familiaris. The procedure, abridged:
(§1)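 HeLa (human epithelial), MDCK (Madin-Darby canine kidney) or Vero (African green monkey kidney) cells were scored by microscopy. The value is the minimum concentration that causes a detectable alteration of normal cell morphology. Values are averages of at least two separate experiments.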

Experiment [3] relates to HeLa. Description: Tested for minimum inhibitory concentration required to reduce virus-induced cytopathicity by 50% on HeLa cell line infected with RSV virus. Conditions: Homo sapiens. The procedure, abridged:
(§2)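 HeLa (human epithelial), MDCK (Madin-Darby canine kidney) or Vero (African green monkey kidney) cells were infected with the stated virus. The value is the concentration that reduces virus-induced cytopathicity by 50%. Values are averages of at least two separate experiments.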
In general terms: Protection from cytopathic effect is a common read-out in antiviral testing.

Experiment [4] relates to Vero. Kind of experiment: Tested for minimum inhibitory concentration required to cause a microscopically detectable alteration of normal cell morphology by 50% on Vero cell line. To be noted: Chlorocebus sabaeus. The method, boiled down: as §1
For experiment [5], the system named is HEF. Description: Tested for minimum inhibitory concentration required to reduce virus-induced cytopathicity by 50% on HEF cell line infected with HSV-2 virus. Conditions: Homo sapiens. The method, boiled down:
(§3)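 Human embryonic skin-muscle fibroblasts (HEF) were infected with the stated virus. The value is the concentration that reduces virus-induced cytopathicity by 50%. Values are averages of at least two separate experiments.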

For experiment [6], the system named is HeLa. Description: Tested for minimum inhibitory concentration required to cause a microscopically detectable alteration of normal cell morphology by 50% on HeLa cell line. Conditions: Homo sapiens. The procedure, abridged:
as §1

Experiment [7] has as its system Vero. Kind of experiment: Tested for minimum inhibitory concentration required to reduce virus-induced cytopathicity by 50% on vero cell line infected with parainfluenza 3 virus. Conditions: Chlorocebus sabaeus. The procedure, abridged:
as §2

Experiment [8] deals with Vero. Description: Tested for minimum inhibitory concentration required to reduce virus-induced cytopathicity by 50% on vero cell line infected with Reo 1 virus. To be noted: Chlorocebus sabaeus. The procedure, abridged: as §2
The test system of experiment [9] is MDCK. Description: Tested for minimum inhibitory concentration required to reduce virus-induced cytopathicity by 50% on MDCK cell line infected with influenza B virus. To be noted: Canis lupus familiaris. The procedure, abridged: as §2
Experiment [10] deals with HeLa. Description: Tested for minimum inhibitory concentration required to reduce virus-induced cytopathicity by 50% on HeLa cell line infected with polio 1 virus. To be noted: Homo sapiens. The procedure, abridged:
as §2

Experiment [11] deals with HEF. Description: Tested for minimum inhibitory concentration required to reduce virus-induced cytopathicity by 50% on HEF cell line infected with vesicular stomatitis virus. Conditions: Homo sapiens. The method, boiled down:
as §3

The subject of experiment [12] is HEF. Kind of experiment: Tested for minimum inhibitory concentration required to reduce […] by 50% on HEF cell line. Conditions: Homo sapiens. The method, boiled down:
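Human embryonic lung fibroblasts (HEF) were used for cell proliferation. The value is the concentration that reduces cell proliferation by 50%. Values are averages of at least two separate experiments.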

The subject of experiment [13] is MDCK. Kind of experiment: Tested for minimum inhibitory concentration required to reduce virus-induced cytopathicity by 50% on MDCK cell line infected with influenza A virus. Conditions: Canis lupus familiaris. The procedure, abridged:
as §2

For experiment [14], the system named is CCRF-CEM. Description: Tested for minimum inhibitory concentration required to reduce virus-induced cytopathicity by 50% was evaluated on CEM cell line infected with HIV-1 virus. To be noted: Homo sapiens.
For experiment [15], the system named is Vero. Kind of experiment: Tested for minimum inhibitory concentration required to reduce virus-induced cytopathicity by 50% on vero cell line infected with semliki forest virus. Conditions: Chlorocebus sabaeus. The method, boiled down:
as §2

Experiment [16] concerns HEF. Description: Tested for minimum inhibitory concentration required to cause a microscopically detectable alteration of normal cell morphology by 50% on HEF cell line. Conditions: Homo sapiens. The method, boiled down:
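Human embryonic skin-muscle fibroblasts (HEF) were used. The value is the minimum concentration that causes a microscopically detectable alteration of normal cell morphology. Values are averages of at least two separate experiments.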

For experiment [17], the system named is HEF. Kind of experiment: Tested for minimum inhibitory concentration required to reduce virus-induced cytopathicity by 50% on HEF cell line infected with thymidine kinase-deficient herpes simplex virus type 1 (TK-HSV-1). To be noted: Homo sapiens. The method, boiled down:
as §3

The subject of experiment [18] is Vero. Kind of experiment: Tested for minimum inhibitory concentration required to reduce virus-induced cytopathicity by 50% on vero cell line infected with sindbis virus. Conditions: Chlorocebus sabaeus. The method, boiled down: as §2
In experiment [19] the test system is HEF. Description: Tested for minimum inhibitory concentration required to reduce virus-induced cytopathicity by 50% on HEF cell line infected with vaccinia virus. Conditions: Homo sapiens. The procedure, abridged: as §3
The subject of experiment [20] is HEF. Description: Tested for minimum inhibitory concentration required to reduce virus-induced cytopathicity by 50% on HEF cell line infected with HSV-1 virus. Conditions: Homo sapiens. The method, boiled down: as §3
Experiment [21] relates to CCRF-CEM. Description: Tested for minimum inhibitory concentration required to reduce virus-induced cell viability by 50% on CEM cell line. To be noted: Homo sapiens.
Experiment [22] deals with Vero. Description: Tested for minimum inhibitory concentration required to reduce virus-induced cytopathicity by 50% on vero cell line infected with coxsackie B4 virus. To be noted: Chlorocebus sabaeus. The method, boiled down:
as §2

Experiment [23] deals with Vero. Kind of experiment: Tested for minimum inhibitory concentration required to cause a microscopically detectable alteration of normal cell morphology by 50% on vero cell line. To be noted: Chlorocebus sabaeus. The procedure, abridged:
as §1

As to `NC1CC12C1CC3CC(C1)CC2C3` (stereo unspecified), the MIC50 was over 8 µg/mL against CCRF-CEM [1]; 100 µg/mL (≈ 564 µM) against MDCK [2]; 30 µg/mL (≈ 169 µM) in the experiment with HeLa [3]; 100 µg/mL (≈ 564 µM) with Vero [4]; over 20 µg/mL against HEF [5]; 40 µg/mL (≈ 226 µM) in the experiment on HeLa [6]. Further, the MIC50 in the experiment with Vero [7] was over 40 µg/mL; in the experiment on Vero [8], over 40 µg/mL; against MDCK [9], over 100 µg/mL; against HeLa [10], over 20 µg/mL; in the experiment on HEF [11] it was over 20 µg/mL; against HEF [12], 80 µg/mL (≈ 451 µM). Moreover, the MIC50 against MDCK [13] was 30 µg/mL (≈ 169 µM); against CCRF-CEM [14] it was over 8 µg/mL; against Vero [15], over 40 µg/mL; in the experiment with HEF [16] it was 40 µg/mL (≈ 226 µM); in the experiment on HEF [17], over 20 µg/mL; against Vero [18] it was over 40 µg/mL. The MIC50 in the experiment with HEF [19] was over 20 µg/mL; in the experiment on HEF [20] it was over 20 µg/mL; against CCRF-CEM [21] it was 32 µg/mL (≈ 180 µM); against Vero [22], over 40 µg/mL.
For `CN(C)C1CC12C1CC3CC(C1)CC2C3` (stereo unspecified), the MIC50 in the experiment on CCRF-CEM [1] was over 200 µg/mL; against Vero [23] it was over 400 µg/mL; with MDCK [2] it was 100 µg/mL (≈ 487 µM); against HeLa [3] it was over 200 µg/mL; with HEF [5] it was over 200 µg/mL; with HeLa [6] it was at least 400 µg/mL. The MIC50 is 100 µg/mL (≈ 487 µM) against Vero [7]; 400 µg/mL (≈ 1950 µM) in the experiment on Vero [8]; over 100 µg/mL against MDCK [9]; over 400 µg/mL with HeLa [10]; over 200 µg/mL with HEF [11]; over 200 µg/mL against HEF [12]. The MIC50 against MDCK [13] was 6 µg/mL (≈ 29.2 µM); in the experiment with CCRF-CEM [14], over 200 µg/mL; with Vero [15], over 400 µg/mL; in the experiment with HEF [16] it was at least 400 µg/mL; against HEF [17], over 200 µg/mL; in the experiment with Vero [18], over 400 µg/mL. The MIC50 was over 200 µg/mL against HEF [19], over 200 µg/mL in the experiment on HEF [20], over 200 µg/mL against CCRF-CEM [21] and over 400 µg/mL in the experiment with Vero [22].
Take `CN(C)CC1CC12C1CC3CC(C1)CC2C3` (stereo unspecified): the MIC50 with CCRF-CEM [1] was over 40 µg/mL; in the experiment with Vero [23], 100 µg/mL (≈ 456 µM); against MDCK [2] it was 70 µg/mL (≈ 319 µM); against HeLa [3] it was 40 µg/mL (≈ 182 µM); against HEF [5], over 20 µg/mL; against HeLa [6], 100 µg/mL (≈ 456 µM). The MIC50 was over 70 µg/mL against Vero [7]; over 70 µg/mL in the experiment on Vero [8]; over 100 µg/mL in the experiment with MDCK [9]; over 70 µg/mL in the experiment with HeLa [10]; over 20 µg/mL in the experiment on HEF [11]; 95 µg/mL (≈ 433 µM) with HEF [12]. The MIC50 is over 40 µg/mL against MDCK [13]; over 40 µg/mL in the experiment with CCRF-CEM [14]; over 70 µg/mL with Vero [15]; 40 µg/mL (≈ 182 µM) against HEF [16]; over 20 µg/mL against HEF [17]; over 70 µg/mL against Vero [18]. For the same compound, the MIC50 against HEF [19] is over 20 µg/mL; against HEF [20], over 20 µg/mL; with CCRF-CEM [21], 23 µg/mL (≈ 105 µM); against Vero [22], over 70 µg/mL.
